High-throughput results (PubChem BioAssay)
Only some compounds are listed: those with a hit (about 2% of all), similar ones and a draw of the others.
CAL PDZ FP-1: blocks peptide binding to human CAL PDZ domain; hit rate 0.02% among 330,000; inhibition, % at 20 µM; purified CAL PDZ, TMR-peptide fluorescence polarization, 1 h; Q9HD26;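 active means highest replicate inhibition of at least 40%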;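 further: plate controls were DMSO neutral control wells for no effect and unlabeled competitor peptide control wells for full effect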
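Assay system – tagged CAL PDZ protein CerCALP, purified · Timing – 1 h at RT · Compound – single point, 20 µM · Measured by – fluorescence polarization from S- and P-plane intensities, G-factor corrected · Evaluation – inhibition from polarization loss · Probe or stimulus – TMR reporter peptide T*-PRC34 · Buffer or medium – pH 7.4 phosphate-saline buffer, reducing agent, detergent, IgG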
CDK5 p35 inh: blocks human CDK5/p35 kinase activity; Q00535+Q15078; Recombinant CDK5/p35, ADP-Glo luminescence, 60 min; inhibition, % at 10 µM; hit rate 0.01% among 330,000; AID 488839;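 active means highest replicate inhibition of at least 50% and at least 75% of replicates reaching 50%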;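 further: plate controls were DMSO neutral control for no effect and GW8510 at 10 µM for full effect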
S100A4 MyoIIA: S100A4-myosin IIA interaction inhibition; S100A4/TAMRA-MyoIIA peptide fluorescence polarization; inhibition, % at 10.7 µM; hit rate 0.14% among 360,000;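 active means mean inhibition of at least 70% across replicates, with every replicate also reaching that level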
Target sequence (P26447 whole entry, looked up): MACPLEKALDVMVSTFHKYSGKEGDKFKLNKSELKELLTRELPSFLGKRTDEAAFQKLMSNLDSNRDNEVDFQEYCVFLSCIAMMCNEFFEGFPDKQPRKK
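incubation = readout 5 min after mixing, signal stable up to 60 min | system = S100A4 monomer protein | buffer or medium = HEPES pH 7.2 with CaCl2, KCl, NaCl, DTT, Triton | benchmarks = neutral control DMSO, positive control TFP | also added = fluorescent myosin IIA peptide, 5 nM | compound dosing = one concentration per compound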
CAL PDZ FP-2: blocks peptide binding to the human CAL PDZ domain; Q9HD26; purified CAL PDZ, TMR-peptide fluorescence polarization, 1 h; inhibition, % at 24.9 µM; hit rate 0.92% among 300,000; AID 602252;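 active means mean inhibition of at least 30% with at least half of replicates also reaching 30%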;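 further: 0% = DMSO neutral control and 100% = excess unlabeled competitor peptide PRC23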
dFosB act-1: activators of mouse delta FosB homodimer; P13346; purified delta FosB, TAMRA-CDK5 oligo fluorescence polarization; percent of positive-control signal above neutral wells; activation, % at 25 µM; hit rate 0.99% among 340,000;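 active means mean activation above about 17%, with every replicate also reaching it, limit read from the data, passing the limit was not always enough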
Target sequence (P13346 whole entry, looked up): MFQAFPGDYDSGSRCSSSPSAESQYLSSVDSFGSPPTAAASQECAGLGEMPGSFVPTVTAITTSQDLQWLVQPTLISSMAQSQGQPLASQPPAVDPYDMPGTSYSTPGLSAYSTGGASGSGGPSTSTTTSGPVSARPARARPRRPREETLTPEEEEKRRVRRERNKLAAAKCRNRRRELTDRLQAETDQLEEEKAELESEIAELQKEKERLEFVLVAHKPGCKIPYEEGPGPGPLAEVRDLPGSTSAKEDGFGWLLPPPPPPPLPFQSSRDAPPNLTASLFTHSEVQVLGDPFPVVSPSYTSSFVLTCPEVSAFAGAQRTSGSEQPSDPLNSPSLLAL
C2C12 statin: protects C2C12 myotubes from simvastatin toxicity. ATP luminescence, 48 h; scaled: DMSO 0, geranylgeraniol control 100. rescue of ATP level, % at 7.49 µM. hit rate 0.78% among 330,000;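 active means mean ATP rescue above about 67%, or every replicate alone reaching that limit, limit read from the data, passing the limit was not always enough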;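 further: myotubes were challenged with 10 µM simvastatin during compound exposure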
dFosB act-2: delta FosB (mouse) homodimer activation; shares compounds with dFosB act-1; purified delta FosB, TAMRA-CDK5 oligo fluorescence polarization; normalised: neutral wells 0, positive control 100; activation, % at 24.9 µM; 2,400 tested, under 10 active; AID 588690;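 active means highest replicate activation at or above 34% and every replicate reaching that threshold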;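 further: higher polarization means more probe DNA bound by delta FosB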
* marks the source's active call; other numbers are inactive results.

`Cc1ccc(NC(=O)COC(=O)/C=C/c2cccs2)cc1` gave CAL PDZ FP-1 -2.7, CDK5 p35 inh -0.7, CAL PDZ FP-2 0.7 and dFosB act-1 0.6.
For COc1ccc(NC(=O)C2(c3ccc(NC(=O)c4ccc(C)cc4)cc3)CCCC2)cc1 the results were CAL PDZ FP-1 -0.4, CDK5 p35 inh 2.0, S100A4 MyoIIA 1.3, dFosB act-1 23.4*, C2C12 statin 1.2 and dFosB act-2 0.2.
Screening Cc1ccc(-c2cc(C(=O)N/N=C/c3c(C)nn(C)c3C)c3ccccc3n2)cc1C returned CAL PDZ FP-1 -3.0, CDK5 p35 inh 1.1, CAL PDZ FP-2 0.4, dFosB act-1 42.6*, C2C12 statin -4.0 and dFosB act-2 0.7.
For Cc1ccc(NC(=O)CSc2nc3nc(C)cc(C)c3c(=O)[nH]2)cc1 the results were CDK5 p35 inh -0.3, S100A4 MyoIIA 3.3, CAL PDZ FP-2 37.3*, dFosB act-1 22.1*, C2C12 statin 1.0 and dFosB act-2 3.8.
Screening Cc1cc2nc(-c3ccc(SCC(=O)Nc4nccs4)nc3)[nH]c2cc1C returned CAL PDZ FP-1 -1.4, CDK5 p35 inh 1.1, CAL PDZ FP-2 -2.6, dFosB act-1 58.0* and dFosB act-2 -1.6.
For Cc1ccc(NC(=O)NNC(=O)c2cc3ccccc3cc2O)cc1C the results were CAL PDZ FP-1 -0.4, CDK5 p35 inh 0.9, S100A4 MyoIIA 7.6, CAL PDZ FP-2 -3.0, dFosB act-1 54.2*, C2C12 statin 3.7 and dFosB act-2 4.1.
For O=C(Nc1ccc2oc(=O)ccc2c1)c1ccc(-c2cccc(Cl)c2)o1 the results were CAL PDZ FP-1 -3.5, CDK5 p35 inh 0.7, S100A4 MyoIIA 0.0, CAL PDZ FP-2 -1.4, dFosB act-1 98.6* and dFosB act-2 3.7.
Cc1cccc(-c2cc3nc(C)cc(NCCCN(C)C)n3n2)c1 was read as CAL PDZ FP-1 -2.7, CDK5 p35 inh 2.2, CAL PDZ FP-2 -2.2, dFosB act-1 2.1 and C2C12 statin -13.2.
For CCCCn1nnnc1C(c1ccccc1)N1CCN(c2ccccc2)CC1 (stereo not given) the results were S100A4 MyoIIA -3.4.
`CC(=O)c1c(C)[nH]c(C(=O)OCC(=O)N2CCc3ccccc32)c1C` gave CAL PDZ FP-1 -1.5, CDK5 p35 inh 0.0, CAL PDZ FP-2 -2.4, dFosB act-1 28.8*, C2C12 statin 3.1 and dFosB act-2 7.9.
For O=C(COC(=O)c1cc(NS(=O)(=O)c2cccs2)ccc1O)Nc1ccc(F)c(F)c1F the results were CAL PDZ FP-1 -0.5, CDK5 p35 inh 0.4, S100A4 MyoIIA -5.1, CAL PDZ FP-2 0.1, dFosB act-1 22.0*, C2C12 statin 5.7 and dFosB act-2 -19.5.
`Cc1onc(-c2ccccc2)c1C(=O)NC(=S)NNC(=O)c1cc(-c2ccc(F)cc2)n[nH]1` gave CAL PDZ FP-1 -1.1, CDK5 p35 inh 0.6, S100A4 MyoIIA -3.4, CAL PDZ FP-2 -3.8, dFosB act-1 29.3* and dFosB act-2 -0.8.
For COc1ccc(Cl)cc1N/C(N)=N/c1nc(CSc2ccc(C)cc2)cc(=O)[nH]1 the results were CAL PDZ FP-1 -2.0, CDK5 p35 inh -0.4, dFosB act-1 -12.3 and C2C12 statin 8.7.
Screening Cc1cc(NC(=O)CSc2nc3ccccc3c(=O)n2Cc2ccccc2)no1 returned CAL PDZ FP-1 1.0, CDK5 p35 inh 1.4, CAL PDZ FP-2 -0.2 and dFosB act-1 -0.7.
For O=C(C(c1ccccc1)c1ccccc1)N1CCN(Cc2ccncc2)CC1 the results were CAL PDZ FP-1 -0.7, CDK5 p35 inh 0.2, CAL PDZ FP-2 -2.4, dFosB act-1 0.3 and C2C12 statin -3.7.
`O=C(COC(=O)Cn1[nH]c(=O)c2ccccc2c1=O)Nc1ccc2c(c1)OCO2` gave CAL PDZ FP-1 -2.1, CDK5 p35 inh -0.3, CAL PDZ FP-2 -5.8 and dFosB act-1 2.4.
